# ARNT-TACC3 inh = disruptors of ARNT/TACC3 protein interaction, primary screen, biochemical, AlphaScreen, single concentration | AlphaScreen His-ARNT PAS-B/GST-TACC3 binding, luminescence; TACC3 fragment carries E629A point mutation | inhibition, % at 9.99 µM | 390,000 compounds, 0.66% hits | AID 623870, 2012;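 active = mean inhibition of replicates at least 50% and at least half of replicates each reaching 50%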;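 note: 0% = complete ARNT plus TACC3 wells and 100% = ARNT alone without TACC3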
# SR-BI DiI-HDL act = activators of SR-BI mediated DiI-HDL uptake, primary screen, ldlA[mSR-BI] CHO cells, DiI fluorescence | 3 h; 100 = double the neutral-control signal | activation, % at 12.5 µM | 320,000 compounds, 0.096% hits | AID 504775, 2011;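 active = mean replicate activation of at least 60% and every replicate at or above 60%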;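 note: 0% = median plate neutral-control signal and 100% = twice that signal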
#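 material = CHO ldlA[mSR-BI] cells | medium = Ham's F12 with 0.5% BSA, HEPES 25 mM, pH 7.4 | reagent = fluorescent DiI-HDL, 10 µg/mL final | compound dosing = single-point compound dose | incubation = 3 h, 37 °C | measured by = bottom-read fluorescence, 550/595 nm | measure = HDL uptake via cellular fluorescence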
# SR-BI HDL uptake = inhibitors of SR-BI mediated HDL lipid uptake, primary screen, ldlA[mSR-BI] cells, fluorescence, single point; Scavenger receptor class B member 1 (Mus musculus), Q61009; ldlA[mSR-BI] CHO cells, DiI-HDL uptake fluorescence, 3 h; inhibition, % at 12.5 µM; 320,000 compounds, 0.96% hits; AID 488896, 2010;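 active = mean replicate inhibition of at least 70% and a set share of replicates each scoring 70 or more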;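 note: 0% = median of neutral control wells and 100% = median of positive control wells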
# Target sequence (Q61009 whole entry, looked up): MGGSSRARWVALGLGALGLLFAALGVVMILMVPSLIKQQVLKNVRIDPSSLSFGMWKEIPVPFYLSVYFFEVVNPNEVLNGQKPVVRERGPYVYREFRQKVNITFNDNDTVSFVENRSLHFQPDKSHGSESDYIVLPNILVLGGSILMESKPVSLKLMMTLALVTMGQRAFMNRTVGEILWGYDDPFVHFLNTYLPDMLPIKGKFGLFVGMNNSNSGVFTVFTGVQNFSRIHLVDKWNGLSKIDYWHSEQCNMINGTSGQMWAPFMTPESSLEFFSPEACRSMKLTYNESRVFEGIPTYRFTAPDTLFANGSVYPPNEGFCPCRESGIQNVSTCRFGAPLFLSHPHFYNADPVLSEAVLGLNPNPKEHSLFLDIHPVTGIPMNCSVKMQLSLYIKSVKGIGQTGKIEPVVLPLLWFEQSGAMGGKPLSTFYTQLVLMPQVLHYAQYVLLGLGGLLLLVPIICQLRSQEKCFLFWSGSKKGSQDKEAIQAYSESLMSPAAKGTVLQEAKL
# CAL PDZ FP-1 = untagged CAL PDZ binding inhibitors, primary screen, biochemical, fluorescence polarization, HTS; Golgi-associated PDZ and coiled-coil motif-containing protein (Homo sapiens), Q9HD26; purified CAL PDZ, TMR-peptide fluorescence polarization, 1 h; inhibition, % at 24.9 µM; 300,000 compounds, 0.92% hits; AID 602252, 2012;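 active = mean inhibition of at least 30% with at least half of replicates also reaching 30%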;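 note: 0% = DMSO neutral control and 100% = excess unlabeled competitor peptide PRC23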
# miR-122 sensor = miR-122 Renilla sensor signal increase in Huh7, primary screen, miR-122 inhibitor project, cell-based, single point, plate reader; Huh7 miR-122 Renilla luciferase sensor, 48 h; neutral wells = 0, positive control = 100; activation (reporter increase), % at 12.5 µM; 340,000 compounds, 0.3% hits;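 active = mean replicate activation score at least 90 and every replicate individually at or above 90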;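 note: higher luciferase means less miR-122 activity so hits act as miR-122 inhibitors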
# CAL PDZ FP-2 = CAL PDZ peptide-binding inhibitors, primary screen, biochemical, fluorescence polarization, Cer-tagged CAL PDZ, HTS; Golgi-associated PDZ and coiled-coil motif-containing protein (Homo sapiens), Q9HD26; purified CAL PDZ, TMR-peptide fluorescence polarization, 1 h; inhibition, % at 20 µM; 330,000 compounds, 0.02% hits; AID 504414, 2011;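 active = highest replicate inhibition of at least 40%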;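 note: plate controls were DMSO neutral control wells for no effect and unlabeled competitor peptide control wells for full effect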
#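 Read-out basis: mP drop reported as inhibition | Assay system: Tagged CAL PDZ protein CerCALP, purified | Benchmarks: Unlabelled peptide for full inhibition, DMSO wells as neutral | Schedule: 1 h incubation at room temperature before polarization reading | Buffer or medium: Sodium phosphate/NaCl buffer pH 7.4 with TCEP, IgG, Thesit | Doses: Single point, 20 µM | Measured by: Fluorescence polarization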
# Starred values were filed as active, the others as inactive; / = no result given; [ ] = dose if it differs, or a comment. Hits are enriched below; roughly 2.1% of the tested compounds scored in any of these assays.
SMILES,ARNT-TACC3 inh,SR-BI DiI-HDL act,SR-BI HDL uptake,CAL PDZ FP-1,miR-122 sensor,CAL PDZ FP-2
Cc1c(CCC(=O)O)c(=O)oc2cc3occ(-c4ccc(Cl)cc4)c3cc12,45.2*,26.5,-26.5,-12.9,/,-7.0
CO[C@H]1CN(C)C(=O)c2cc(NC(=O)C3CC3)ccc2OC[C@@H](C)N(C(=O)Cc2ccccn2)C[C@@H]1C,-5.8,/,/,/,/,/
C[C@@H]1CN([C@H](C)CO)C(=O)c2cccc(NS(=O)(=O)c3ccccc3)c2O[C@H]1CN(C)S(=O)(=O)c1ccc(Cl)cc1,-2.6,/,/,/,40.9[16.7 µM],/
COc1ccc(-c2cc(C(=O)NCCc3ccc(S(N)(=O)=O)cc3)c3ccccc3n2)cc1,-3.0,-56.2,56.2,1.2,/,-1.3
O=C(Nc1nc(-c2ccccn2)cs1)c1ccc2c(c1)OCCO2,49.7*,-23.0,23.0,-8.4,-1.7,-2.6
COc1ccc(NC(=O)c2cc(-c3cccnc3)nc3ccc(C)cc23)cc1OC,1.7,-64.0,64.0,-1.5,/,0.4
C[C@@H]1CCCCO[C@@H](CN(C)S(C)(=O)=O)[C@@H](C)CN([C@@H](C)CO)C(=O)c2cc(NS(C)(=O)=O)ccc2O1,-0.9,/,/,/,-5.2[16.7 µM],/
Cc1ccc(C(=O)Nc2nnc(-c3ccco3)o2)cc1,29.3,-14.9,14.9,0.8,6.9,-0.2
CCNc1ccc2noc3c2c1C(=O)c1ccccc1-3,15.8,-11.0,11.0,18.4,/,43.7*
Cc1cc(C)cc(NC(=O)c2cc3c(=O)n4ccccc4nc3s2)c1,-6.6,-78.0,78.0*,0.9,/,-2.4
CC(C)CC#Cc1ccc2c(c1)O[C@@H](CN(C)S(=O)(=O)c1cccc(F)c1)[C@H](C)CN([C@H](C)CO)S2(=O)=O,8.7,/,/,/,-6.2[16.7 µM],/
CCC(=O)N(C)C[C@@H]1Oc2ncc(-c3ccc(F)cc3)cc2C(=O)N([C@H](C)CO)C[C@@H]1C,-12.4,/,/,/,13.6[16.7 µM],/
COCc1cn(CC[C@@H]2CC[C@H](NC(=O)Nc3ccc(OC)cc3)[C@H](CO)O2)nn1,-1.5,/,/,/,/,/
O=c1c(CO)cc(CO)cc(CO)c1O,74.3*,/,/,-8.0,/,-2.3
Cc1cc(/C=N/NC(=O)c2ccccc2F)c(C)n1-c1ccccc1,0.7,-13.3,13.3,0.7,/,-0.4
O=C(Cc1ccc(Cl)cc1)N1CCc2ccccc2C1,-2.1,448.8*,-448.8,/,-4.0,-0.6
COc1ccc(NC(=O)Nc2ccc3c(c2)C(=O)N([C@H](C)CO)C[C@H](C)[C@H](CN(C)C(=O)Nc2ccccc2)OCCCC[C@H](C)O3)cc1,-1.9,/,/,/,17.0[16.7 µM],/
CCCCSC1(SCCCC)N=C(N)C2(C#N)C(c3ccccc3)NC(C)=CC12C#N (stereo not drawn),56.0*,-15.3,15.3,-0.9,-6.9,-0.5
Cc1ccc(S(=O)(=O)Nc2ccc3c(c2)C(=O)N([C@@H](C)CO)C[C@@H](C)[C@H](CN(C)Cc2ccc(C(F)(F)F)cc2)OCCCC[C@@H](C)O3)cc1,3.6,/,/,/,-15.6[16.7 µM],/
CC(C)C#Cc1ccc2c(c1)O[C@H](CN(C)C(=O)c1cccc(F)c1)[C@H](C)CN([C@@H](C)CO)S2(=O)=O,/,/,/,/,-20.9[16.7 µM],/
COc1ccnc(CSC(N)=Nc2ccccc2C(F)(F)F)c1,25.6,9.5,-9.5,/,/,-1.1
Cc1cccc(/C=C2\Sc3ccc(C(=O)NCC4CCCO4)cc3N(C)C2=O)c1 (stereo not drawn),-0.8,-92.0,92.0*,4.7,0.7,0.4
COCCNC(=S)N(CCO)Cc1cc2cc3c(cc2[nH]c1=O)OCCO3,48.7*,13.5,-13.5,/,1.9,-1.1
CC(C)CC#Cc1cnc2c(c1)C(=O)N([C@@H](C)CO)C[C@@H](C)[C@@H](CN(C)C(=O)c1ccc(F)cc1)O2,6.1,/,/,/,-2.2[16.7 µM],/
CCN(C(=O)c1ccc2c(Cl)c3c(nc2c1)CCC3)c1ccc(C)c(C)c1,3.6,-86.4,86.4*,2.5,/,-0.9
SMILES,ARNT-TACC3 inh,SR-BI DiI-HDL act,SR-BI HDL uptake,CAL PDZ FP-1,miR-122 sensor,CAL PDZ FP-2
NC(=S)N/N=C/c1ccc(-c2ccccc2)o1,8.2,-64.6,64.6,/,/,-1.0
C[C@@H]1CN([C@H](C)CO)S(=O)(=O)c2ccc(-c3cccc(F)c3)cc2O[C@@H]1CN(C)CC1CC1,15.0,/,/,/,1.8[16.7 µM],/
O=C(NCCN1CCOCC1)c1cc2ccccc2o1,-4.4,23.3,-23.3,-2.9,-7.1,-1.6
CCCCn1c(SCC(=O)Nc2nnc(C)s2)nc2c1c(=O)n(C)c(=O)n2C,2.7,60.0,-60.0,/,-5.9,-2.5
COCCn1c(C)cc(C(=O)COC(=O)c2cc3c(s2)CCC3)c1C,3.7,-1.9,1.9,-1.2,314.7*,-5.2
CC(C)(C)[C@H]1COC(=O)[C@@H](NC(=O)OCC2c3ccccc3-c3ccccc32)C/C=C\C[C@@H](CC(=O)N[C@@H](CO)Cc2ccccc2)C(=O)N1,-9.2,-34.4,34.4,-1.7,-6.8,-0.3
CC(CCc1ccccc1)NC(=O)C1CCCN(C(=O)c2cc3sccc3n2C)C1 (stereo not drawn),6.2,-79.6,79.6*,0.1,1.0,-1.1
CCC(=O)Nc1ccc2c(c1)C(=O)N(C)C[C@H](OC)[C@@H](C)CN(Cc1ccccc1F)[C@@H](C)CO2,-8.2,/,/,/,/,/
Cc1nnc2sc(SCC(=O)Nc3nccs3)nn2c1=O,75.9*,-49.1,49.1,-3.7,-1.3,-2.2
O=c1[nH]c(/C=C\c2ccc(O)c(O)c2)nc(O)c1[N+](=O)[O-],37.1*,25.9,-25.9,-1.3,-8.2,0.0
CC1CCN(C(=O)COc2ncnc3ccccc23)CC1,-12.2,16.9,-16.9,49.3*,/,-0.7
CO[C@H]1CN(C)C(=O)c2cc(NS(=O)(=O)c3ccc(C)cc3)ccc2OC[C@H](C)N(C)C[C@@H]1C,4.9,/,/,/,0.1[16.7 µM],/
Fc1ccc(Cn2cc(C(=S)N3CCOCC3)c3ccccc32)cc1,-1.4,-6.4,6.4,52.2*,59.1,15.0
O=C(C1CC1)N1CCCCN2[C@H](CO)[C@H](c3ccc(C#CC4(O)CCCC4)cc3)[C@H]2C1,-5.2,/,/,/,-25.4[16.7 µM],/
